Compound activity deposited in PubChem BioAssay by Broad Institute.
PGC1a acetyl up – raises PGC1a acetylation signal in U2OS cells; U2OS PGC1a acetylation AlphaScreen, overnight; activation, % at 15.6 µM; 350,000 compounds, 0.21% hits; AID 651723;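 active = every replicate reaching activation of at least 50%, whatever the mean replicate activation; inconclusive = replicates that disagree or another doubt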;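 also: hits raise the AlphaScreen acetylation signal above neutral controls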
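System – flag-PGC1a/GCN5 U2OS cells · Quantity – 7000 U2OS cells per well · Signal – AlphaScreen proximity luminescence, anti-acetyl-lysine antibody · Schedule – overnight compound treatment, 37 °C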
G6PC hep suppr – PGC-1a acetylation activators affecting G6PC expression in hepatocytes. shares compounds with PGC1a acetyl up. primary mouse hepatocytes, G6PC mRNA qPCR, forskolin. G6PC suppression (normalized activity, % of positive control; higher = more suppression), % at 26 µM. 240 tested, under 10 active. AID 743463;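 active = dose curves showing G6PC suppression whose half-maximal dose is at most twice the top valid dose; inconclusive = flat curves with moderate negative activity, or unreliable fits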;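 also: G6PC expression relative to GAPDH housekeeping gene as delta delta Ct; 0% = median of neutral control wells and 100% = median of positive control wells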
PCK1 hep suppr – hepatocyte PCK1 expression change via PGC-1a acetylation activation; shares compounds with PGC1a acetyl up; primary mouse hepatocytes, PCK1 mRNA qPCR, forskolin-stimulated; PCK1 expression decrease, unspecified at 26 µM; 230 tested, under 10 active; AID 743465;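 active = compounds lowering PCK1 expression whose fitted half-maximal concentration is at most twice the top tested dose; inconclusive = flat fit with moderate opposite-direction effect, or poor fit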;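 also: values are delta delta Ct of PCK1 relative to GAPDH; higher delta delta Ct means lower PCK1 expression so positive values indicate hits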
PGC1a hep suppr – PGC-1a acetylation activators affecting PGC-1a expression in hepatocytes. shares compounds with PGC1a acetyl up. primary mouse hepatocytes, PGC-1a mRNA qPCR, forskolin; top dose 26 µM. max activity (PGC-1a expression decrease), %. 240 tested, under 10 active;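 active = compound lowering PGC-1a expression with fitted half-maximal concentration at most twice its top tested dose; inconclusive = flat curve with moderate opposite-direction effect, or poor fit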;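 also: 0% = neutral control wells median and 100% = positive control wells median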
Active calls of the source: *; [ ] = another dose, or the depositor's remark. Not all results are given here.

What do the screens show for `Cc1cc(C)nc(NC(=S)Nc2ccccc2)n1`?
PGC1a acetyl up: -60

What do the screens show for `O=C(OCn1ncc(Br)c(Br)c1=O)c1ccc(F)cc1`?
PGC1a acetyl up: -37

What do the screens show for `O=C(Nc1ccc([N+](=O)[O-])cn1)c1ccc(Br)o1`?
PGC1a acetyl up: -43

Results for C[C@@H]1CN([C@H](C)CO)C(=O)c2c(c3ccccc3n2C)-c2ccccc2CO[C@@H]1CN(C)C(=O)[C@H](C)c1ccccc1 ?
PGC1a acetyl up: 133*; G6PC hep suppr: 20; PCK1 hep suppr: 40; PGC1a hep suppr: 91

What do the screens show for `O=C(c1cccs1)N1CCN(c2nnc(-c3ccccc3)c3ccccc23)CC1`?
PGC1a acetyl up: 69*; G6PC hep suppr: 19; PCK1 hep suppr: -6.8[8 µM]; PGC1a hep suppr: 34

How did CCOCCn1c(CN(Cc2ccccc2)Cc2ccccc2)nc2c1c(=O)n(C)c(=O)n2C do in these assays?
PGC1a acetyl up: 56*; PCK1 hep suppr: 11; PGC1a hep suppr: 27

What do the screens show for `C[C@H](NC(=O)C[C@H]1CC[C@@H](NC(=O)C2CC2)[C@H](CO)O1)c1ccccc1`?
PGC1a acetyl up: -52

Results for Clc1ccc(-c2csc(N3CCSCC3)n2)cc1 ?
PGC1a acetyl up: -45; G6PC hep suppr: -18; PCK1 hep suppr: -17; PGC1a hep suppr: 29

How did COc1ccc(N(C(=O)c2csnn2)C(C(=O)NC2CCCC2)c2cccs2)cc1 (centres undefined) do in these assays?
PGC1a acetyl up: 53*; G6PC hep suppr: 33; PGC1a hep suppr: inconclusive

How did Cc1nc2[nH]c(=O)c3c(n2n1)NC1=C(C(=O)CC(C)(C)C1)C3c1ccccc1 (centres undefined) do in these assays?
PGC1a acetyl up: -84

Results for CCn1c(SCC(=O)Nc2ccc(OC)c(OC)c2)nnc1-c1cccs1 ?
PGC1a acetyl up: -41

How did COc1ccccc1-c1ccc2c(c1)O[C@@H](CN(C)Cc1ccc3c(c1)OCO3)[C@@H](C)CN([C@@H](C)CO)S2(=O)=O do in these assays?
PGC1a acetyl up: 65*; G6PC hep suppr: 553; PCK1 hep suppr: 110; PGC1a hep suppr: 54

Results for CCN(c1ccccc1)S(=O)(=O)c1ccc(OC)c(NC(=O)Cc2ccc(F)cc2)c1 ?
PGC1a acetyl up: -40

Results for C=CCn1c(SCC(=O)NCc2ccccc2)nnc1-c1ccccc1O ?
PGC1a acetyl up: -58

Results for C=CC(=O)Nc1cccc(Oc2ccnc(Nc3ccc(N4CCN(C)CC4)cc3)n2)c1 ?
PGC1a acetyl up: -40

How did COc1nc(OCCNS(=O)(=O)c2ccc(C)cc2)nc(N(C)C)n1 do in these assays?
PGC1a acetyl up: -52

What do the screens show for `Cn1ncc(Cl)c1C(=O)Nc1sc2c(c1C(N)=O)CCC2`?
PGC1a acetyl up: 59*; G6PC hep suppr: 16; PCK1 hep suppr: -10; PGC1a hep suppr: 39

What do the screens show for `CCCCn1c(CN(Cc2ccccc2)Cc2ccccc2)nc2c1c(=O)n(C)c(=O)n2C`?
PGC1a acetyl up: inconclusive; G6PC hep suppr: 0; PCK1 hep suppr: 193; PGC1a hep suppr: 67

What do the screens show for `c1coc(CN(Cc2cccs2)Cc2nnnn2C2CCCCC2)c1`?
PGC1a acetyl up: inconclusive; G6PC hep suppr: -10; PCK1 hep suppr: 70; PGC1a hep suppr: inconclusive

Results for Cc1cc(OCC(=O)O/N=C(\N)c2ccccc2)cc(C)c1Cl ?
PGC1a acetyl up: -59

Results for C[C@H]1CN([C@@H](C)CO)C(=O)CCCn2nncc2CO[C@@H]1CN(C)C(=O)Nc1ccc2c(c1)OCO2 ?
PGC1a acetyl up: -49

Results for CNC(=O)COC(=O)c1cc(-c2ccco2)nc2ccccc12 ?
PGC1a acetyl up: -46

Results for COc1ccc(S(=O)(=O)N[C@H]2CC[C@@H](CCNC(=O)c3ccccc3F)O[C@@H]2CO)cc1 ?
PGC1a acetyl up: -52

What do the screens show for `C[C@H](CO)N1C[C@H](C)[C@H](CN(C)Cc2ccncc2)OCc2cn(nn2)CCCC1=O`?
PGC1a acetyl up: -59

Results for Cc1cc(/C=C\c2ccc3cc(N(C)C)ccc3[n+]2C)c(C)n1-c1ccccc1 ?
PGC1a acetyl up: -68

Results for COc1ccc(CCNC(=O)C(=O)NCC2CCCO2)cc1OC (centres undefined) ?
PGC1a acetyl up: -44

What do the screens show for `Cc1nc(N2CCN(S(=O)(=O)c3ccc(F)cc3)CC2)c2c(-c3cccs3)csc2n1`?
PGC1a acetyl up: 83*; G6PC hep suppr: 307; PCK1 hep suppr: 369; PGC1a hep suppr: 176

Results for Cc1nc(N(CCO)C2CCCCC2)c2nnn(Cc3ccccc3)c2n1 ?
PGC1a acetyl up: -40

What do the screens show for `COc1ccc(NC(=O)N[C@@H]2CC[C@H](CCn3cc(-c4ccccc4F)nn3)O[C@@H]2CO)cc1`?
PGC1a acetyl up: -48

Results for O=C(Nc1ccc(F)cc1)N[C@H]1C=C[C@H](CC(=O)N2CCCCC2)O[C@H]1CO ?
PGC1a acetyl up: -43

How did CCC(=O)NC1(Cc2ccc(O)cc2)CCCCC1 do in these assays?
PGC1a acetyl up: -44

How did O=C(Nc1cccc(F)c1)N1CC(=O)N2[C@@H](CO)[C@@H](c3ccc(C#Cc4cccnc4)cc3)[C@@H]2C1 do in these assays?
PGC1a acetyl up: -41

Results for CN(c1cc2c(c3c1ccn3C)C1CCC2C1)C1CCCCC1 (centres undefined) ?
PGC1a acetyl up: -78

What do the screens show for `CCc1c(C(=O)NC2CCCCC2)[nH]c(C)c1C(C)=O`?
PGC1a acetyl up: -93

Results for O=C(CCc1nc2ccccc2c(=O)[nH]1)Nc1ccc(N2CCCCC2)cc1 ?
PGC1a acetyl up: 100*; G6PC hep suppr: 42; PGC1a hep suppr: 87

Results for O=C(NCc1cccs1)C1Cc2c(-c3ccc(Cl)cc3)ccnc2O1 (centres undefined) ?
PGC1a acetyl up: 101*; G6PC hep suppr: 13; PCK1 hep suppr: 6.5; PGC1a hep suppr: 48

How did COc1ccc(NC(=O)[C@H](Cc2c[nH]c3ccccc23)NC(=O)[C@@H]2Cc3ccccc3CN2)cc1 do in these assays?
PGC1a acetyl up: -63

What do the screens show for `CC1C(=O)C(C)(C)C(=O)OC1c1ccccc1` (centres undefined)?
PGC1a acetyl up: -49

How did C[C@H]1CN([C@@H](C)CO)C(=O)CCCn2nncc2CO[C@@H]1CN(C)C(=O)Nc1ccccc1 do in these assays?
PGC1a acetyl up: -50

What do the screens show for `C=CCN(c1ccc(C(=O)Nc2ccc3c(c2)OCO3)cc1)S(C)(=O)=O`?
PGC1a acetyl up: -93

Results for CNc1ccc2ncc(-c3ccc(OC)c(OC)c3)n2n1 ?
PGC1a acetyl up: -58

Results for CCN(CC(=O)NCc1ccc(Cl)cc1)C(=O)CSCC(=O)Nc1ccc(C)cc1 ?
PGC1a acetyl up: inconclusive; G6PC hep suppr: -12; PCK1 hep suppr: 34; PGC1a hep suppr: 60

Results for C[C@H]1CN([C@@H](C)CO)S(=O)(=O)c2ccc(C#CCN(C)C)cc2O[C@@H]1CN(C)Cc1ccc2c(c1)OCO2 ?
PGC1a acetyl up: inconclusive; G6PC hep suppr: 304; PCK1 hep suppr: 132; PGC1a hep suppr: 45

How did CC1=C(C(N)=O)C(c2cccnc2)n2nc(-c3cccc(Cl)c3)nc2N1 (centres undefined) do in these assays?
PGC1a acetyl up: 93*; G6PC hep suppr: 15; PCK1 hep suppr: 30; PGC1a hep suppr: 91
